How the values were obtained:
[1] = species: Rattus norvegicus; assay: Percent decrease in serum cholesterol (Cho) after 7 days at 0.05 percent in the diet of SD male rats in comparison to control animals; format: functional
Outline: (§1)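 Normal SD male rats, five per group. Compound mixed into CE-2 powder diet at 50 mg/100 g (mg %), fed ad libitum for 7 days; controls received plain CE-2 powder. Total serum cholesterol measured by the Zak method and triglyceride by the Van Handel method after the feeding period. Activity expressed as percent depression versus the control-group mean. Single experiments.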

[2] = species: Rattus norvegicus; assay: Percent decrease in triglyceride (TG) after 7 days at 0.05 percent in the diet of SD male rats in comparison to control animals; format: functional; outline: as §1

CC(C)OC(=O)Cc1nc(-c2ccc(Cl)cc2)oc1-c1ccsc1
Reduction [1]: 9%
Reduction [2]: 29%

O=C(O)Cc1nc(-c2ccccc2)oc1-c1ccccc1
Reduction [1]: 6%
Reduction [2]: 20%

CCOC(=O)Cc1nc(-c2ccccc2)oc1-c1cccs1
Reduction [1]: 11%
Reduction [2]: 7%

CCCCCOC(=O)Cc1nc(-c2ccccc2)oc1-c1ccsc1
Reduction [1]: 20%
Reduction [2]: 30%

CCOC(=O)c1nc(-c2ccccc2)oc1-c1ccccc1
Reduction [1]: 9%
Reduction [2]: -30%

CCOC(=O)C(C)c1nc(-c2ccc(F)cc2)oc1-c1ccsc1 (configuration not stated)
Reduction [1]: 6%
Reduction [2]: 19%

CCCCCCCCCCCCCCCCCCOC(=O)Cc1nc(-c2ccc(F)cc2)oc1-c1ccsc1
Reduction [1]: 18%
Reduction [2]: 26%

COc1ccc(-c2nc(CC(=O)O)c(-c3ccsc3)o2)cc1
Reduction [1]: 3%
Reduction [2]: 26%

NC(=O)Cc1nc(-c2ccccc2)oc1-c1ccsc1
Reduction [1]: 20%
Reduction [2]: 3%

O=C(O)Cc1nc(-c2ccc(F)cc2)oc1-c1ccsc1
Reduction [1]: 23%
Reduction [2]: 39%

O=C(O)Cc1nc(-c2ccc(F)cc2)oc1-c1cccs1
Reduction [1]: 17%
Reduction [2]: 27%

O=C(O)Cc1nc(-c2ccc(Cl)cc2)oc1-c1cccs1
Reduction [1]: 16%
Reduction [2]: 38%

CCOC(=O)Cc1nc(-c2ccc(F)cc2)oc1-c1ccccc1
Reduction [1]: 3%
Reduction [2]: -4%

CCOC(=O)Cc1nc(-c2ccc(Cl)cc2)oc1-c1ccsc1
Reduction [1]: 16%
Reduction [2]: 47%

C=CCOC(=O)Cc1nc(-c2ccc(Cl)cc2)oc1-c1ccsc1
Reduction [1]: 11%
Reduction [2]: 39%

O=C(O)Cc1nc(-c2ccc(Cl)cc2)oc1-c1ccccc1
Reduction [1]: 6%
Reduction [2]: 14%

O=C(O)Cc1nc(-c2ccccc2Cl)oc1-c1ccsc1
Reduction [1]: 1%
Reduction [2]: 22%

CCCCCCCCOC(=O)Cc1nc(-c2ccc(F)cc2)oc1-c1ccsc1
Reduction [1]: 12%
Reduction [2]: 13%

CCOC(=O)Cc1nc(-c2ccc(C)cc2)oc1-c1ccsc1
Reduction [1]: 5%
Reduction [2]: 4%

CCOC(=O)C(C)(C)Oc1ccc(Cl)cc1 [CLOFIBRATE]
Reduction [1]: 15%
Reduction [2]: 16%

CCOC(=O)Cc1nc(-c2ccc(OC)cc2)oc1-c1ccsc1
Reduction [1]: 4%
Reduction [2]: 0%

CCOC(=O)Cc1nc(-c2ccc(Br)cc2)oc1-c1ccccc1
Reduction [1]: 10%
Reduction [2]: -7%

NC(=O)Cc1nc(-c2ccc(Cl)cc2)oc1-c1ccsc1
Reduction [1]: 16%
Reduction [2]: 12%

CCOC(=O)Cc1nc(-c2ccc(Cl)c(Cl)c2)oc1-c1ccsc1
Reduction [1]: 14%
Reduction [2]: 17%

O=C(Cc1nc(-c2ccc(Cl)cc2)oc1-c1ccsc1)OCC(O)CO (configuration not stated)
Reduction [1]: 15%
Reduction [2]: 43%

CCOC(=O)Cc1nc(-c2ccc(Cl)cc2)oc1-c1ccc(Br)s1
Reduction [1]: 0%
Reduction [2]: 20%

O=C(O)Cc1nc(-c2ccsc2)oc1-c1ccc(F)cc1
Reduction [1]: 13%
Reduction [2]: 31%

CCN(CC)C(=O)Cc1nc(-c2ccc(F)cc2)oc1-c1ccsc1
Reduction [1]: -2%
Reduction [2]: 2%

CCOC(=O)Cc1nc(-c2ccc(Cl)cc2)oc1-c1ccc(C)s1
Reduction [1]: 4%
Reduction [2]: 39%

CCCCOC(=O)Cc1nc(-c2ccc(F)cc2)oc1-c1ccsc1
Reduction [1]: 20%
Reduction [2]: 19%

CCOC(=O)Cc1nc(-c2ccc(Br)cc2)oc1-c1ccc(F)cc1
Reduction [1]: 12%
Reduction [2]: -5%

CCOC(=O)Cc1nc(-c2ccc(OC)cc2)oc1-c1ccccc1
Reduction [1]: 0%
Reduction [2]: 15%

O=C(O)Cc1nc(-c2cccc(Cl)c2)oc1-c1ccsc1
Reduction [1]: 7%
Reduction [2]: 38%

CC(C)OC(=O)Cc1nc(-c2ccc(F)cc2)oc1-c1ccsc1
Reduction [1]: 8%
Reduction [2]: 27%

CCOC(=O)Cc1nc(-c2ccsc2)oc1-c1ccc(F)cc1
Reduction [1]: 11%
Reduction [2]: 15%

CCCCOC(=O)Cc1nc(-c2ccccc2)oc1-c1ccsc1
Reduction [1]: 15%
Reduction [2]: 21%

CCOC(=O)Cc1nc(-c2cccc(Cl)c2)oc1-c1ccsc1
Reduction [1]: 8%
Reduction [2]: 61%

O=C(O)Cc1nc(-c2ccccc2)oc1-c1ccsc1
Reduction [1]: 15%
Reduction [2]: 41%

CCOC(=O)Cc1nc(-c2ccc(Cl)cc2)oc1-c1ccccc1
Reduction [1]: 7%
Reduction [2]: -12%

CCCCNC(=O)Cc1nc(-c2ccc(F)cc2)oc1-c1ccsc1
Reduction [1]: -8%
Reduction [2]: 13%

CCOC(=O)Cc1nc(-c2ccc(Cl)cc2)oc1-c1ccc(F)cc1
Reduction [1]: 22%
Reduction [2]: 3%

O=C(Cc1nc(-c2ccc(Cl)cc2)oc1-c1ccsc1)OCc1cccnc1
Reduction [1]: 13%
Reduction [2]: 3%

CCOC(=O)CCc1nc(-c2ccc(Cl)cc2)oc1-c1ccsc1
Reduction [1]: 0%
Reduction [2]: 34%

CCOC(=O)Cc1nc(-c2ccc(C)cc2)oc1-c1cccs1
Reduction [1]: 9%
Reduction [2]: -14%

O=C(O)Cc1nc(-c2ccccc2)oc1-c1cccs1
Reduction [1]: -4%
Reduction [2]: 28%

O=C(O)c1ncoc1-c1ccccc1
Reduction [1]: 2%
Reduction [2]: 11%

O=C(O)Cc1nc(-c2ccc(Cl)c(Cl)c2)oc1-c1ccsc1
Reduction [1]: 9%
Reduction [2]: 34%

CCCCOC(=O)Cc1nc(-c2ccc(Cl)cc2)oc1-c1ccsc1
Reduction [1]: 22%
Reduction [2]: 17%

CCNC(=O)Cc1nc(-c2ccc(F)cc2)oc1-c1ccsc1
Reduction [1]: -5%
Reduction [2]: 23%

OCc1nc(-c2ccc(F)cc2)oc1-c1ccsc1
Reduction [1]: -10%
Reduction [2]: -34%

Cc1ccc(-c2oc(-c3ccc(Cl)cc3)nc2CC(=O)O)s1
Reduction [1]: 9%
Reduction [2]: -4%

O=C(OCCc1nc(-c2ccc(F)cc2)oc1-c1ccsc1)c1cccnc1
Reduction [1]: -2%
Reduction [2]: 3%

COC(=O)c1nc(-c2ccc(F)cc2)oc1-c1ccsc1
Reduction [1]: 5%
Reduction [2]: 16%

Cc1ccc(-c2nc(CC(=O)O)c(-c3ccsc3)o2)cc1
Reduction [1]: 9%
Reduction [2]: 14%

CCc1nc(-c2ccc(F)cc2)oc1-c1ccsc1
Reduction [1]: -4%
Reduction [2]: 20%

O=C(OCc1nc(-c2ccc(F)cc2)oc1-c1ccsc1)c1cccnc1
Reduction [1]: 0%
Reduction [2]: 17%

CCOC(=O)Cc1nc(-c2cc(OC)c(OC)c(OC)c2)oc1-c1ccccc1
Reduction [1]: 0%
Reduction [2]: -19%

NC(=O)Cc1nc(-c2ccc(F)cc2)oc1-c1ccsc1
Reduction [1]: 19%
Reduction [2]: 13%

CCOC(=O)Cc1nc(-c2ccc(C)cc2)oc1-c1ccccc1
Reduction [1]: 5%
Reduction [2]: -18%

OCCc1nc(-c2ccc(F)cc2)oc1-c1ccsc1
Reduction [1]: 4%
Reduction [2]: 1%

CCCCCOC(=O)Cc1nc(-c2ccc(Cl)cc2)oc1-c1ccsc1
Reduction [1]: 19%
Reduction [2]: 45%

CCCCCOC(=O)Cc1nc(-c2ccc(F)cc2)oc1-c1ccsc1
Reduction [1]: 13%
Reduction [2]: 20%

CCOC(=O)Cc1nc(-c2ccc(F)cc2)oc1-c1ccc(F)cc1
Reduction [1]: 7%
Reduction [2]: 39%

CCOC(=O)Cc1nc(-c2ccc(Cl)cc2)oc1-c1cccs1
Reduction [1]: 15%
Reduction [2]: -10%

O=C(O)CCc1nc(-c2ccc(Cl)cc2)oc1-c1ccsc1
Reduction [1]: 5%
Reduction [2]: 51%

C=CCc1nc(-c2ccc(F)cc2)oc1-c1ccsc1
Reduction [1]: -2%
Reduction [2]: 3%

O=C(O)Cc1nc(-c2ccc(Cl)cc2)oc1-c1ccsc1
Reduction [1]: 16%
Reduction [2]: 43%

CC(C(=O)O)c1nc(-c2ccc(F)cc2)oc1-c1ccsc1 (configuration not stated)
Reduction [1]: 6%
Reduction [2]: 40%

CCOC(=O)Cc1nc(-c2ccccc2Cl)oc1-c1ccsc1
Reduction [1]: -5%
Reduction [2]: 15%

CCCCCCCCCCCCOC(=O)Cc1nc(-c2ccc(F)cc2)oc1-c1ccsc1
Reduction [1]: 18%
Reduction [2]: 34%

O=C(O)Cc1nc(-c2ccc(Br)cc2)oc1-c1ccccc1
Reduction [1]: 4%
Reduction [2]: -14%

CCOC(=O)Cc1nc(-c2ccccc2)oc1-c1ccccc1
Reduction [1]: 13%
Reduction [2]: 6%

CCOC(=O)Cc1nc(-c2ccc(F)cc2)oc1-c1ccsc1
Reduction [1]: 19%
Reduction [2]: 41%

CCOC(=O)Cc1nc(-c2ccccc2)oc1-c1ccsc1
Reduction [1]: 15%
Reduction [2]: 41%

COC(=O)Cc1nc(-c2ccc(Cl)cc2)oc1-c1ccsc1
Reduction [1]: 14%
Reduction [2]: 29%

CCOC(=O)Cc1nc(-c2ccc(F)cc2)oc1-c1cccs1
Reduction [1]: 17%
Reduction [2]: 31%
